This is an account of results in ChEMBL document CHEMBL1138329, “Pharmacokinetic/pharmacodynamic model-guided identification of hypoxia-selective 1,2,4-benzotriazine 1,4-dioxides with antitumor activity: the role of extravascular transport” (J Med Chem, 2007).

What is called AUC is concentration integrated over time. By IC50 is commonly meant the concentration at which inhibition is half-maximal. Lower therefore signals higher potency. By Cmax is commonly meant the highest concentration seen after dosing. A word on the half-life: it is how long it takes for the measured level to halve. Lower therefore signals rapid decline. The term solubility denotes how much of the substance goes into solution per volume.

Bounds are passed on as bounds.

The subject of data set [1] is Mus musculus. The experiment in a line: Toxicity in ip dosed CD1 mouse. Type of data set: organism-based. The following applies: in vivo. In short, it runs like this:
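MTD in CD-1 homozygous nude mice after single i.p. doses (HCl salts in saline, 5% DMSO/saline or lactate buffer pH 4.0), escalated in 1.33-fold increments. MTD taken as the highest dose causing no death, no body weight loss >15% and no other severe morbidity in any of 6 mice.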

Data set [2] relates to SiHa. The data set is described as follows: Ratio of IC50 for SiHa cells under oxic conditions to hypoxic conditions after 4 hrs. Type of data set: functional, Homo sapiens.
Data set [3] is described as follows: AUC in CD1 mouse at 316 umol/kg, ip. Type of data set: ADME, organism-based. The following applies: plasma. In short, it runs like this: (§1)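 Single i.p. dose to CD-1 homozygous nude mice, drug as HCl salt in 0.9% saline, 5% DMSO/saline or lactate buffer (pH 4.0). Plasma total drug measured by HPLC at 75 or 100% of MTD (MTD from 1.33-fold dose steps, 6 mice). Noncompartmental analysis gave AUC, Cmax and t1/2.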

Data set [4] has as its system HT-29. The experiment in a line: Cytotoxicity against human HT29 cells under hypoxic conditions after 4 hrs. Type of data set: functional, cell-based. To be noted: HT-29, 4 h.
Data set [5] concerns HT-29. The experiment in a line: Ratio of IC50 for HT29 cells under oxic conditions to hypoxic conditions after 4 hrs. Type of data set: functional, Homo sapiens.
Data set [6] can be described thus: Cmax in CD1 mouse at 316 umol/kg, ip. Type of data set: ADME, organism-based. Further details: dose 316 umol/kg, route intraperitoneal. The following applies: in vivo. Summed up:
as §1

The subject of data set [7] is SiHa. The experiment in a line: Cytotoxicity against human SiHa cells under hypoxic conditions after 4 hrs. Type of data set: functional, cell-based.
Data set [8] is described as follows: Half life in CD1 mouse at 316 umol/kg, ip. Type of data set: ADME, organism-based. To be noted: in vivo. Summed up: as §1
Data set [9] deals with HT-29. The data set is described as follows: Effect on human HT29 cells under hypoxic conditions assessed as drug level causing 10% clonogenic survival. Type of data set: functional. In short, it runs like this:
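HT29 suspensions (1 or 2 × 10^6 cells/mL) in serum-free medium were stirred under 5% CO2/95% N2 for 90 min. Drug was added from deoxygenated DMSO stock at a level giving about 10% survival at 1 h, and samples were taken up to 3 h. Clonogenic survival (14 days, methylene blue) was fitted with the HPLC concentration–time data, and the 10% survival exposure was interpolated.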

A short description of data set [10]: Solubility in culture medium in presence of 5% fetal calf serum. Type of data set: physicochemical. The following applies: culture medium with 5% fetal calf serum.
Data set [11] can be described thus: AUC in CD1 mouse at 750 umol/kg, ip. Type of data set: ADME, organism-based. The following applies: plasma. Summed up: as §1
In data set [12] the test system is HT-29. The data set is described as follows: Diffusion coefficient, D in HT29 multicellular layers. Type of data set: ADME, cell-based. To be noted: human. Summed up: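 HT29 multicellular layers were grown 3 days on collagen-coated Teflon membranes, equilibrated 60 min under 95% O2/5% CO2 at 37 °C, then placed in a diffusion chamber. Donor and receiver were sampled up to 5 h and assayed by HPLC. D came from fitting both profiles to a Fickian model with membrane and MCL in series, corrected by support-only Ds.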

Data set [13] in a line: Half life in CD1 mouse at 750 umol/kg, ip. Type of data set: ADME, organism-based. To be noted: in vivo. Summed up:
as §1

Data set [14] can be described thus: Cmax in CD1 mouse at 750 umol/kg, ip. Type of data set: ADME, organism-based. Further details: dose 750 umol/kg, route intraperitoneal. To be noted: in vivo. In short, it runs like this: as §1
Data set [15] can be described thus: Cmax in CD1 mouse at 1000 umol/kg, ip. Type of data set: ADME, organism-based. Further details: dose 1000 umol/kg, route intraperitoneal. The following applies: in vivo. In short, it runs like this:
as §1

The nature of data set [16]: AUC in CD1 mouse at 1000 umol/kg, ip. Type of data set: ADME, organism-based. The following applies: plasma. Summed up:
as §1

Data set [17] concerns HT-29. The experiment in a line: Antitumor activity against human HT29 cells implanted in CD1 mouse at 1000 umol/kg, ip administered 5 mins after irradiation by excision assay relative to radiation alone. Type of data set: functional. Summed up:
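Hypoxic-cell excision assay in HT29 xenografts in CD-1 homozygous nude mice. Mice received 20 Gy γ radiation to sterilize oxic tumor cells, then a single i.p. drug dose (HCl salt in saline, 5% DMSO/saline or pH 4.0 lactate buffer) 5 min later. Tumors excised at 18 h and plated for clonogens/g. Log cell kill = log(clonogens/g, radiation only) − log(clonogens/g, radiation plus drug).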

The nature of data set [18]: Half life in CD1 mouse at 1000 umol/kg, ip. Type of data set: ADME, organism-based. The following applies: in vivo. In short, it runs like this: as §1
Data set [19] relates to HT-29. The data set is described as follows: Antitumor activity against human HT29 cells implanted in CD1 mouse assessed as clonogenic survival at 1000 umol/kg, ip after 18 hrs relative to control. Type of data set: functional. Summed up: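 HT29 xenografts in CD-1 homozygous nude mice; single i.p. dose of drug alone, formulated as the HCl salt in 0.9% saline, 5% DMSO/saline or lactate buffer (pH 4.0). Tumors excised 18 h later, dissociated to single-cell suspensions and plated. Clonogens/g of tumor counted; surviving fraction = treated/control clonogens/g.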

Compound `CCc1ccc2c(c1)[n+]([O-])c(NCCN(C)C)n[n+]2[O-]` came in with an MTD in data set [1] of 421 µmol/kg. In addition, the results for the “Ratio IC50” value in [2] and in data set [5] were 186 and 116, respectively. Also, the AUC in data set [3] is 13.2 µM·h. In addition, the IC50 in data set [4] is 1.3 µM; in data set [7], 0.5 µM. Moreover, the peak level in [6] (Cmax) was 21.6 µM. In data set [8], the half-life amounted to 12.7 min. Also, the Activity in data set [9] is 6.2 µM·h. Further, the solubility in data set [10] was above 49 mM.
Regarding `Cc1ccc2c(c1)[n+]([O-])c(NCCN1CCOCC1)n[n+]2[O-]`, the AUC in data set [11] is 86.8 µM·h. The MTD in [1] came out at 1000 µmol/kg. Further, the “Ratio IC50” value came to 86 in data set [2] and 55 in data set [5]. For the same compound, in [12], the D amounted to 4.52e-07 cm²/s. Also, the half-life in data set [13] came to 15.4 min. Also, the IC50 in data set [4] was 21.8 µM; in data set [7] it was 8.3 µM. Also, the Cmax in data set [14] turned out to be 132 µM. The Activity in [9] was determined as 134 µM·h. In addition, the solubility in data set [10] is above 46 mM.
With `CCCN(CCC)CCNc1n[n+]([O-])c2ccc(C)cc2[n+]1[O-]`, the MTD in [1] stood at 421 µmol/kg. The “Ratio IC50” value worked out at 149 in data set [2] and 108 in [5]. The same compound gave a D in data set [12] of 1.48e-06 cm²/s. In data set [3], this compound gave an area under the curve (AUC) of 2.6 µM·h. Besides, the results for the IC50 in data set [4] and in [7] were 2.7 µM and 0.6 µM, respectively. Further, the Cmax in data set [6] turned out to be 3.8 µM. In [8], this compound had a half-life of 17.3 min. The Activity in data set [9] stood at 38.6 µM·h. In data set [10], the solubility was 38 mM.
Take `COc1ccc2c(c1)[n+]([O-])c(NCCN1CCCCC1)n[n+]2[O-]`: the MTD in data set [1] was determined as 421 µmol/kg. Further, the “Ratio IC50” value in data set [2] is 65; in [5], 24. In [3], this compound showed an AUC of 20.2 µM·h. Also, the figures for the IC50 in data set [4] and in data set [7] were 10.8 µM and 3 µM, respectively. Moreover, the maximum concentration (Cmax) in [6] stood at 26.7 µM. In [8], this compound registered a half-life of 24.6 min. For the same compound, the Activity in data set [9] turned out to be 38.9 µM·h. The solubility in data set [10] was determined as 45 mM.
`CC(C)Oc1ccc2c(c1)[n+]([O-])c(NCCN(C)C)n[n+]2[O-]`: the MTD in [1] came out at 1330 µmol/kg. The results for the Ratio IC50 in [2] and in data set [5] were 31 and 162, respectively. Further, the highest level in data set [15] (Cmax) was 123 µM. This compound showed an AUC in data set [16] of 102 µM·h. Moreover, the results for the concentration for half-maximal inhibition (IC50) in data set [4] and in [7] were 6.2 µM and 3.2 µM, respectively. In addition, the LCK in data set [17] is 0.53; in data set [19] it was -0.17. Further, the half-life in data set [18] was determined as 26.1 min. The Activity in data set [9] is 22.3 µM·h. Also, in data set [10], the solubility is above 55 mM.
The compound `CN(C)CCNc1n[n+]([O-])c2ccc(OCC3CC3)cc2[n+]1[O-]` had an MTD in data set [1] of 750 µM/g. Besides, the figures for the Ratio IC50 in data set [2] and in data set [5] were 101 and 35, respectively. In [16], this compound returned an AUC of 51.3 µM·h. Besides, the values for the IC50 in [4] and in data set [7] were 3.8 µM and 2.1 µM, respectively. Moreover, the figures for the LCK in data set [17] and in data set [19] were -0.06 and -0.14, respectively. The same compound yielded a half-life in data set [18] of 33.9 min. Further, the Activity in data set [9] came out at 45.1 µM·h. Besides, the solubility in data set [10] amounted to 43 mM.
`COc1ccc2c(c1)[n+]([O-])c(NCCN(C)C)n[n+]2[O-]` returned an MTD in data set [1] of 1000 µmol/kg. Also, the entries for the “Ratio IC50” value in data set [2] and in data set [5] were 232 and 89, respectively. This compound also registered a D in [12] of 2.32e-07 cm²/s. Besides, the Cmax in data set [15] amounted to 157 µM. The exposure (AUC) in data set [16] is 240 µM·h. In addition, the IC50 was found to be 7.7 µM in data set [4] and 2.9 µM in data set [7]. Moreover, the LCK in data set [17] is given as 1.84; in [19], 0.15. This compound also returned a half-life in data set [18] of 51.5 min. The Activity in [9] was found to be 26.1 µM·h. For the same compound, in data set [10], the solubility came to 46 mM.
In the case of `Cc1ccc2c(c1)[n+]([O-])c(N)n[n+]2[O-]`, the MTD in [1] is 1000 µmol/kg. In data set [12], this compound yielded a D of 5.43e-07 cm²/s. In data set [15], this compound gave a Cmax of 198 µM. Further, the half-inhibitory concentration (IC50) in data set [4] was 12.9 µM. In addition, in data set [5], the “Ratio IC50” value was found to be 36. Also, the LCK is given as 2.16 in data set [17] and 0.39 in data set [19]. Also, the half-life in data set [18] amounted to 34.1 min. The Activity in [9] is 61.9 µM·h. The solubility in data set [10] amounted to 3 mM.
